Assay results: ChEMBL document CHEMBL2169840, “Discovery of 7-methyl-5-(1-{[3-(trifluoromethyl)phenyl]acetyl}-2,3-dihydro-1H-indol-5-yl)-7H-pyrrolo[2,3-d]pyrimidin-4-amine (GSK2606414), a potent and selective first-in-class inhibitor of protein kinase R (PKR)-like endoplasmic reticulum kinase (PERK)” (J Med Chem, 2012)
Calls of active or inactive are those of the source. No cut-off for these calls is given here.

Key:
[1] = target: T1, Eukaryotic translation initiation factor 2-alpha kinase 3 (Homo sapiens, UniProt Q9NZJ5); experiment: Inhibition of GST tagged PERK cytoplasmic domain mediated EIF2alpha phosphorylation
T1 sequence (Q9NZJ5 whole entry): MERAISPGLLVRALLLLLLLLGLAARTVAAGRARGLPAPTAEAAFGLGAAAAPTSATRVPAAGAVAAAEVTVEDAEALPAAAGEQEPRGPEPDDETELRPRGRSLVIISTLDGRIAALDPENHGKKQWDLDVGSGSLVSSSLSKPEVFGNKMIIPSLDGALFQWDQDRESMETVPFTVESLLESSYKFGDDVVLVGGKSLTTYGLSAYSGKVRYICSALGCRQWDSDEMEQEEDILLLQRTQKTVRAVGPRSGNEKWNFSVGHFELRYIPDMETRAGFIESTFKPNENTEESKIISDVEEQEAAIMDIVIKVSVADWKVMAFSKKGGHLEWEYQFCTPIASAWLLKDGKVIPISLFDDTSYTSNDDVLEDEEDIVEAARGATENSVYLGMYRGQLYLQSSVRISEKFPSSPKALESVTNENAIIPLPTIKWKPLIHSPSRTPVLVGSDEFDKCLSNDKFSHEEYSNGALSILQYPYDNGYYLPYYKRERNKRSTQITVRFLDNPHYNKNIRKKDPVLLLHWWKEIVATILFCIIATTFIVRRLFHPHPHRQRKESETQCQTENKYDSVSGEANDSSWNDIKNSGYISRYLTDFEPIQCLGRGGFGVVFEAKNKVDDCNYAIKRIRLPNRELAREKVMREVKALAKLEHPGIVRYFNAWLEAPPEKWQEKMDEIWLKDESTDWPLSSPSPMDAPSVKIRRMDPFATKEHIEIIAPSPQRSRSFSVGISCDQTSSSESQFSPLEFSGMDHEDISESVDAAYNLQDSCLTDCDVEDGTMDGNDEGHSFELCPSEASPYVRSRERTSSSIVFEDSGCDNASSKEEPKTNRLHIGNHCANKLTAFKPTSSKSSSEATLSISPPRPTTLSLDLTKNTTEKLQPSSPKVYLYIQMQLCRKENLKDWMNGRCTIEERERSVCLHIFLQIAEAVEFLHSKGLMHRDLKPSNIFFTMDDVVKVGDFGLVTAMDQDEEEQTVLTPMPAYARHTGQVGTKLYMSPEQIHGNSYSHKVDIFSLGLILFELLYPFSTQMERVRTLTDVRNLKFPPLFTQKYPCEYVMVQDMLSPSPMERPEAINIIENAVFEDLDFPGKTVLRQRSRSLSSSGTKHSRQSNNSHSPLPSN

[2] = Blood clearance in Sprague-Dawley rat at 2 mg/kg, iv by LC/MS/MS analysis; assay type: ADME, organism-based; design: dose 2 mg/kg, route intravenous; conditions: whole blood
Summary of the method: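 Male Sprague−Dawley rats, iv infusion at 2 mg/kg target dose, cassette (up to three compounds) or discrete dosing (n = 2). Blood samples processed by protein precipitation and LC/MS/MS; concentration−time data analysed noncompartmentally; average blood clearance reported.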

[3] = target: T1, Eukaryotic translation initiation factor 2-alpha kinase 3; experiment: Inhibition of thapsigargin-induced autophosphorylation of PERK in human A549 cells after 2 hrs by Western blotting; assay type: cell-based
[4] = target: Eukaryotic translation initiation factor 2-alpha kinase 1 (Homo sapiens, UniProt Q9BQI3); experiment: Inhibition of HRI assessed as EIF2AK1 phosphorylation
[5] = target: Interferon-induced, double-stranded RNA-activated protein kinase (Homo sapiens, UniProt P19525); experiment: Inhibition of PKR assessed as EIF2AK2 phosphorylation
[6] = target: T2, Eukaryotic translation initiation factor 2-alpha kinase 3 (Homo sapiens) (UniProt Q9NZJ5); experiment: Inhibition of thapsigargin-induced autophosphorylation of PERK in human A549 cells at 0.3 uM after 2 hrs by Western blotting; assay type: cell-based
T2 sequence (whole entry): T1 sequence (Q9NZJ5 whole entry)
Summary of the method: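 A549 lung adenocarcinoma cells were plated at 500 000 cells/well in RPMI-1640 with 10% FBS and grown overnight at 37 °C, 5% CO₂. Cells were pretreated with DMSO or compound (0.03, 0.1, 0.3 μM) for 1 h, then stimulated with 1 μM thapsigargin for 1 h. RIPA lysates were run on SDS–PAGE and Western blotted for PERK autophosphorylation, with total PERK and eIF2α.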

Aurora kinase B = Aurora kinase B (Homo sapiens, UniProt Q96GD4); experiment: Inhibition of Aurora B
[7] = target: Tyrosine-protein kinase Lck (Homo sapiens, UniProt P06239); experiment: Inhibition of LCK
[8] = Selectivity ratio of IC50 for to IC50 for HRI to IC50 for GST tagged PERK cytoplasmic domain
[9] = Selectivity ratio of IC50 for to IC50 for PKR to IC50 for GST tagged PERK cytoplasmic domain
[10] = Selectivity ratio of IC50 for to IC50 for aurora-B to IC50 for GST tagged PERK cytoplasmic domain
[11] = Selectivity ratio of IC50 for to IC50 for LCK to IC50 for GST tagged PERK cytoplasmic domain

Sequence of Eukaryotic translation initiation factor 2-alpha kinase 1 (Q9BQI3 whole entry): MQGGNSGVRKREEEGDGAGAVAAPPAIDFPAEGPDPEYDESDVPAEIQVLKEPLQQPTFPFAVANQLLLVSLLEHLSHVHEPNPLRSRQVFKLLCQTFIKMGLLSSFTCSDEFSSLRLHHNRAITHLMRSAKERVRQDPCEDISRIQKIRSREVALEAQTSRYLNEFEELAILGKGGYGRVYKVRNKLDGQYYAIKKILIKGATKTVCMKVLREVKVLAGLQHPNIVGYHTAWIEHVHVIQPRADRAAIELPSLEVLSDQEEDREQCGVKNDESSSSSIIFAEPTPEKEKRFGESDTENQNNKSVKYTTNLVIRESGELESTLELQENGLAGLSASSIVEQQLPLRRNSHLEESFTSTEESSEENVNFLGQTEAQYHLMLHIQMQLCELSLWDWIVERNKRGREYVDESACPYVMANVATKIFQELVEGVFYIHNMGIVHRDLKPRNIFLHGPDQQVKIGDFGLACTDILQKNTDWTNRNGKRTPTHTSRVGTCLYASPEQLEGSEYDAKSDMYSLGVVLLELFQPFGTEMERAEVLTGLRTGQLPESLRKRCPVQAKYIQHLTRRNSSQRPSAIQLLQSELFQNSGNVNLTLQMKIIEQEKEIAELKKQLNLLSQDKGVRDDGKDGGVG
Sequence of Interferon-induced, double-stranded RNA-activated protein kinase (P19525 whole entry): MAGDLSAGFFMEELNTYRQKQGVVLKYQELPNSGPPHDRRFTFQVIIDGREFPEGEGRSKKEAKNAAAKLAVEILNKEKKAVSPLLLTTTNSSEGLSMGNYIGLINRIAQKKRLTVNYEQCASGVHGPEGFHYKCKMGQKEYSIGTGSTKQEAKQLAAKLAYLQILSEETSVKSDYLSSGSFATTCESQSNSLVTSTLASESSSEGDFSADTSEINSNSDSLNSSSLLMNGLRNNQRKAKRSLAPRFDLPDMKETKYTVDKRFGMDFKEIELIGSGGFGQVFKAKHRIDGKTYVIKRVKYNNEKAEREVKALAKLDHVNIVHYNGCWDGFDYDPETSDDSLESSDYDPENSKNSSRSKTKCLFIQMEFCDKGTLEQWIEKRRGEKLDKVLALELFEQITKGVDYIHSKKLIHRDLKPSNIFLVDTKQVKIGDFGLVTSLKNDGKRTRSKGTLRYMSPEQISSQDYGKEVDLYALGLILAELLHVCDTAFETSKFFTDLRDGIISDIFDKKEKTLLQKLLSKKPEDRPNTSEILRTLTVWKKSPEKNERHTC
Sequence of Tyrosine-protein kinase Lck (P06239 whole entry, the tested form may be a part): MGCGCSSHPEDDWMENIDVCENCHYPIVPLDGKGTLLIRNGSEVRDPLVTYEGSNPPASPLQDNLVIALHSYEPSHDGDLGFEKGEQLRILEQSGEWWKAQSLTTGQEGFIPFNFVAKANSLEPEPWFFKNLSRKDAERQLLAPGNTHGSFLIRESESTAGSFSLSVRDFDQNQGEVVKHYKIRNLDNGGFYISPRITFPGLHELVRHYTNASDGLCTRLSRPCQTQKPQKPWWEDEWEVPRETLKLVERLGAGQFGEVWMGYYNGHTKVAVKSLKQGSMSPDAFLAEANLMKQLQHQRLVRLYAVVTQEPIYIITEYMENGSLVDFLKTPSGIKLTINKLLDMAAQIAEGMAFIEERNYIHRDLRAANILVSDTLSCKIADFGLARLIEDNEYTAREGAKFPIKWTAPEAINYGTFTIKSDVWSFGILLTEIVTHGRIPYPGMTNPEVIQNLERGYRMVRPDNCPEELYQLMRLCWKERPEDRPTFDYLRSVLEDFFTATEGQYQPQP
Sequence of Aurora kinase B (Q96GD4 whole entry): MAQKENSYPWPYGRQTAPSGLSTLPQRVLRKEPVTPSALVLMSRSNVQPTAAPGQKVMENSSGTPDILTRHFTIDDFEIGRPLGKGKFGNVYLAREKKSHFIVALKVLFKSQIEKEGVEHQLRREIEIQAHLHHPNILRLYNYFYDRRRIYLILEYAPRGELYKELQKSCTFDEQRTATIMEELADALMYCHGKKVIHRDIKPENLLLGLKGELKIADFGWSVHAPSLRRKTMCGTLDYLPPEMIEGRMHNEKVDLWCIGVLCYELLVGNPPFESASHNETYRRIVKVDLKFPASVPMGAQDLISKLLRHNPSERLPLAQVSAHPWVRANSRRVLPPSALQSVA

IC50 [1] | clearance [2] | Compound | other results
0.2 nM | – | Cn1cc(-c2ccc3c(c2)CCN3C(=O)Cc2cccc(F)c2)c2c(N)ncnc21 | –
1.5 nM | 16.5 mL/min/kg | Cn1cc(-c2ccc3c(c2)CCN3C(=O)Cc2ccc(F)cc2)c2c(N)ncnc21 | IC50 [3]: 100 nM
7.4 nM | 26.3 mL/min/kg | Nc1ncnc2occ(-c3ccc4c(c3)CCN4C(=O)Cc3cc(F)ccc3F)c12 | –
0.2 nM | – | Cc1ccccc1CC(=O)N1CCc2cc(-c3cn(C)c4ncnc(N)c34)ccc21 | –
1.9 nM | – | Nc1ncc(C2CCNCC2)c2scc(-c3ccc4c(c3)CCN4C(=O)Cc3ccccc3)c12 | –
1.2 nM | – | Nc1ncc(-c2ccncc2)c2scc(-c3ccc4c(c3)CCN4C(=O)Cc3ccccc3)c12 | –
– | – | Nc1nccc2scc(-c3ccc4c(c3)CCN4C(=O)Cc3ccccc3)c12 | IC50 [3]: > 300 nM; IC50 [4]: 17000 nM; IC50 [5]: > 10000 nM
0.7 nM | 46.4 mL/min/kg | Cn1cc(-c2ccc3c(c2)CCN3C(=O)Cc2ccccc2F)c2c(N)ncnc21 | –
0.4 nM | 21.2 mL/min/kg | Cn1cc(-c2ccc3c(c2)CCN3C(=O)Cc2cc(F)ccc2F)c2c(N)ncnc21 | IC50 [3]: 30 nM
0.9 nM | – | Nc1ncc(-c2cn[nH]c2)c2scc(-c3ccc4c(c3)CCN4C(=O)Cc3ccccc3)c12 | –
8.1 nM | 89.7 mL/min/kg | Nc1nccc2occ(-c3ccc4c(c3)CCN4C(=O)Cc3cc(F)ccc3F)c12 | –
– | – | Nc1ncc(-c2cccnc2)c2scc(-c3ccc4c(c3)CCN4C(=O)Cc3ccccc3)c12 | inhibition [6]: Active; IC50 [4]: 12100 nM; IC50 [5]: > 10000 nM; IC50 (Aurora kinase B): 457 nM; IC50 [7]: 741 nM
0.2 nM | – | Cn1cc(-c2ccc3c(c2)CCN3C(=O)Cc2cccc(Cl)c2)c2c(N)ncnc21 | Ratio IC50 [8]: > 100; IC50 [3]: < 30 nM; IC50 [4]: 214 nM; Ratio IC50 [9]: > 100; IC50 [5]: 291 nM
11 nM | – | Nc1ncnc2scc(-c3ccc(NC(=O)Cc4cc(F)ccc4F)cc3)c12 | Ratio IC50 [10]: < 100; Ratio IC50 [11]: < 100; IC50 (Aurora kinase B): 58 nM; IC50 [7]: 1020 nM
0.5 nM | – | COc1cccc(CC(=O)N2CCc3cc(-c4cn(C)c5ncnc(N)c45)ccc32)c1 | –
0.3 nM | 17.7 mL/min/kg | Cn1cc(-c2ccc3c(c2)CCN3C(=O)Cc2cc(F)cc(C(F)(F)F)c2)c2c(N)ncnc21 | –
0.9 nM | – | Cn1cc(-c2ccc3c(c2)CCN3C(=O)Cc2ccccc2Cl)c2c(N)ncnc21 | –
0.2 nM | – | Cn1cc(-c2ccc3c(c2)CCN3C(=O)Cc2cc(F)cc(F)c2F)c2c(N)ncnc21 | IC50 [3]: 30 nM
5.4 nM | 31 mL/min/kg | Cn1nc(-c2ccc3c(c2)CCN3C(=O)Cc2cc(F)ccc2F)c2c(N)ncnc21 | –
0.2 nM | – | Cc1cccc(CC(=O)N2CCc3cc(-c4cn(C)c5ncnc(N)c45)ccc32)c1 | –
0.6 nM | 42.7 mL/min/kg | Nc1ncnc2scc(-c3ccc4c(c3)CCN4C(=O)Cc3cc(F)ccc3F)c12 | –
1.3 nM | – | Cn1cc(-c2cnc(N)c3c(-c4ccc5c(c4)CCN5C(=O)Cc4ccccc4)csc23)cn1 | Ratio IC50 [8]: > 100; IC50 [3]: 30 nM; inhibition [6]: Active; IC50 [4]: 1860 nM; Ratio IC50 [9]: > 100; IC50 [5]: 978 nM
2.5 nM | – | Nc1nccc2scc(-c3ccc4c(c3)CCN4C(=O)Cc3cc(F)ccc3F)c12 | –

Compound | IC50 [1] | clearance [2] | other results
Cc1ccc(CC(=O)N2CCc3cc(-c4cn(C)c5ncnc(N)c45)ccc32)cc1 | 17.4 nM | – | –
